# Assay results as given in the EternaBench riboswitch data.
# Test system: MS2 coat protein
# Experiment: apparent Kd, MS2 coat protein; higher = weaker binding; RNA-MaP array; FMN 200 µM where present
# Summary of the method: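 The titrant was SNAP-549-labelled MS2 coat protein, run from 0.7 or 1.5 nM in doubling steps to 3 µM. It was applied to designs transcribed by stalled E. coli RNA polymerase on Illumina sequencing-chip clusters, without ligand first and then with constant ligand, in 100 mM Tris-HCl pH 7.5, 80 mM KCl, 4 mM MgCl2, BSA, DTT, yeast tRNA and Tween-20. The apparent Kd is the median of filtered per-cluster binding-curve fits, with green signal normalised to red-channel RNA signal and control-cluster median Fmax.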
# [1] = designed as: ON switch for flavin mononucleotide, no ligand
# [2] = ligand present: flavin mononucleotide, designed as: ON switch for flavin mononucleotide
# [3] = designed as: OFF switch for flavin mononucleotide, no ligand
# [4] = ligand present: flavin mononucleotide, designed as: OFF switch for flavin mononucleotide
Sequence,apparent Kd [1],apparent Kd [2],apparent Kd [3],apparent Kd [4]
CAUGUCCUCACAGGAUAUGCAAUGUAUUUCAUUGCAGAAGGGUGAACACAUGAGGAUCACCCAUGUGGACAUGAUAUAUUUAAU,0.521 µM,0.0695 µM,–,–
CAUGUCCUCACAGGAUAUGCACCACUUUGUGGUGCAGAAGGGUGGUUACAUGAGGAUCACCCAUGUGGACAUGAUAUAUUUAAU,0.0937 µM,1.15 µM,–,–
CAUUAAUUCAUUAUAGUUAUUAUACAGGAUAUGUUACAUGAGGAUCACCCAUGUUAUCAUGGUAAACAGAAGGGUAUAUAAAGU,–,–,0.0335 µM,0.0575 µM
CAUUCGUGUCUAGGAUAUGAGUGACAAGCGCGAGAUUUUCUCGCCGCUAGCUCAGAAGGAGACAUGAGGAUCACCCAUGUAAGG,–,–,0.0601 µM,0.0118 µM
CAUUUACAUGAGGAUCACCCAUGUGAGGAUAUGGAAUGGUUCAUUGUCUGACCUCCUUCUAGAAGGCACAUCUC,–,–,0.0296 µM,0.0305 µM
CAUUUUGCCGAGGAUAUGGAGGAUGACACUCUACCAGAAGGUGGCACAUGAGGAUCACCCAUGUGGAGUUCGCG,–,–,0.0793 µM,0.0927 µM
CCAAAAGCUACAGGAUAUCCGACUCGGUUGUCAGGAGAAGGGUGGCAAGACAUGAGGAUCACCCAUGUAGGGUCAUCCUUGAAA,–,–,0.0099 µM,0.0221 µM
CCAACCGGCACCGGUUGAACAUGAGGAUCACCCAUGUACUCCAGAAGGCCGCCCAAGAACGGAGUGGAGGAUAUGGAGGUUCUC,0.0155 µM,0.012 µM,–,–
CCACGGUAUGUAGGAUAUGCAUAGCAUUGCUAUGCAGAAGGACAUGAGGAUCACCCAUGUAUGUAUUCCAUACUAAUCCCGUGC,–,–,0.00642 µM,0.00637 µM
CCAGCCCGUGCAGGAUAUACAUGAGGAUCACCCAUGUAGGAGAAUCCGCCGGUAGAAGGGUACGGACGGGCGUCUGACGCUUGU,–,–,0.00587 µM,0.00633 µM
CCAGCGUAUGUGAGGAUAUGCUGGUCCUUGGAUCAGCAGAAGGCACAUGAGGAUCACCCAUGUGAUGACGUUGG,–,–,0.0509 µM,0.287 µM
CCAGGCUUCGAGAAGGACAUGAGGAUCACCCAUGUGCGUGUGAAGCAGCCGUGAGGCUGCAUCAUGUAGGAUAUCGGAGUCUGU,–,–,0.0722 µM,0.391 µM
CCAUCAGCGAACGAUACGGUUGGACAUGAGGAUCACCCAUGUAGAAGGACAGGAGAAUAACGGCUGUAGGAUAUACAUUUAGUG,–,–,0.0407 µM,0.0339 µM
CCAUCGAGUGUGAGGAUAUGCUGGUCCUUGGAUCAGCAGAAGGCACAUGAGGAUCACCCAUGUGAAUACGGUGG,–,–,0.0299 µM,0.199 µM
CCAUCGUGUGUGAGGAUAUGCUGGACCUUGGUUCAGCAGAAGGCACAUGAGGAUCACCCAUGUGAAUACGGUGG,–,–,0.0189 µM,0.0323 µM
CCAUCGUGUGUGAGGAUAUGCUGGUCCUUGGAUCAGCAGAAGGCACAUGAGGAUCACCCAUGUGAAUACGAUGG,–,–,0.0163 µM,0.0295 µM
CCAUGGAGUGUGAGGAUAUGCUGGUCCUUGGAUCAGCAGAAGGCACAUGAGGAUCACCCAUGUGAAUACCGUGG,–,–,0.0362 µM,0.196 µM
CCCAAACUUGGGCUUGGUGGUGCAUAGGAUAUCCUUGGACAUGAGGAUCACCCAUGUACAACUGUGGAGAAGGGUGCAGGACCU,0.227 µM,0.0396 µM,–,–
CCCAAACUUGGGCUUGGUGGUGCAUAGGAUAUGCUUGAACAUGAGGAUCACCCAUGUACAACUGUGCAGAAGGGUGCAGGGCAA,0.0409 µM,0.0186 µM,–,–

Sequence,apparent Kd [1],apparent Kd [2],apparent Kd [3],apparent Kd [4]
CCCAAGUCAGGAUAUGGAACACAGAGACAUCUCUGUGCCCACCAGAAGGGACAUGAGGAUCACCCAUGUGAUGA,–,–,0.0644 µM,0.296 µM
CCCACGAAAGUCGAACGAUGUAGCAGAAGGACAUGAGGAUCACCCAUGUCAGCUGUAACAGCCAUGUAGGAUAUGCUACAUGGG,–,–,0.00605 µM,0.00577 µM
CCCGACCUGAAGUCGAUACGGAGGAGAAGGCGCCUCCUGGGUCCACAUGAGGAUCACCCAUGUGGCGAGGAUAUCCUCAGUUUU,–,–,0.0118 µM,0.0737 µM
CCCGACUAGAAGUCGAUACGGAGGAGAAGGCGCCUCCUGGGUCCACAUGAGGAUCACCCAUGUGGCGAGGAUAUCCUCAGUUUU,–,–,0.0109 µM,0.0966 µM
CCCUAAUAUCGAGGAUAUGUCUAGACACAUGAGGAUCACCCAUGUAUGUGUAUAGAAGGCGAUAUUAACAGCAUGUUACAUGGG,0.315 µM,0.101 µM,–,–
CCCUCACAUGAGGAUCACCCAUGUCAGGAUAUCUAGUCAGAUAGUGUAGCACUAAUGAAGAGAAGGGACGUAUA,–,–,0.0182 µM,0.0239 µM
CCCUCACAUGAGGAUCACCCAUGUCAGGAUAUUCGAGGCGCAAAUGCGCCAAAUGCAGGAAGAAGGGACGUGCC,–,–,0.0154 µM,0.0257 µM
CCCUCACAUGAGGAUCACCCAUGUUAGGAUAUCCACCGUUGAUGGUGCCGAAUCGGUAGGAGAAGGAACAUACA,–,–,0.0232 µM,0.0546 µM
CCCUCGCGAGGAUAUGCAUCCUCCCUCAUUUCUUUCACUACACAUGAGGAUCACCCAUGUAGAAGGCGCUCUCC,–,–,0.0499 µM,0.0386 µM
CCGAAUGUCACAGGAUAUGGUCCGGGCACGCGACCAGAAGGGUGAUCUUACAUGAGGAUCACCCAUGUAUAGGCGUUAGGCUAC,0.0329 µM,0.442 µM,–,–
CCGAAUGUCACAGGAUAUGGUCCGGGCUCGCGACCAGAAGGGUGAUCUCACAUGAGGAUCACCCAUGUGUAGGCGUUAGGCUAU,0.0341 µM,0.26 µM,–,–
CCGACGAAAGUCGAACGAUGUAGCAGAAGGACAUGAGGAUCACCCAUGUCAGCUGUAACAGCCAUGUAGGAUAUGCUACAUCGA,–,–,0.00441 µM,0.00585 µM
CCGACGAAAGUCGAACGAUGUAGCAGAAGGACAUGAGGAUCACCCAUGUCAGCUGUAACAGCCAUGUAGGAUAUGCUACAUCGG,–,–,0.00444 µM,0.00553 µM
CCGAGAAGGACAGGAUAUGGACAUGAGGAUCACCCAUGUACAUGGGAAUAUAUACUGAAUUUUUACUAGAAGGGUUACAUAAAU,–,–,0.0193 µM,0.0149 µM
CCGCAAAUGCAGGAUAUCGUAUCGGAUACGAUACGAGAAGGGCAUACAUGAGGAUCACCCAUGUGUCCUAGCGG,–,–,0.0166 µM,0.0352 µM
CCGCAAAUGUAGGAUAUCGUAUCGGAUACGAUACGAGAAGGGCAUACAUGAGGAUCACCCAUGUGUCCUAGCGG,–,–,0.0146 µM,0.0157 µM
CCGCCAUGAGGAUAUCCAUCUGGAUCAGACUAGAUCCUGAUGGAGAAGGGACAUGAGGAUCACCCAUGUUGCGG,–,–,0.0628 µM,0.0551 µM
CCGGAAACGGGUAGCUGACAUGAGGAUCACCCAUGUGAAUCUGAGGAUAUGGAUCCUAAUUGGAUCCAGAAGGCAGUCAGCUAC,0.615 µM,0.0614 µM,–,–
CCGGAAAUAGAGGAUAUCGUAUCGGAUACGAUACGAGAAGGCUAUACAUGAGGAUCACCCAUGUGUCCUACCGG,–,–,0.0164 µM,0.0405 µM

Sequence,apparent Kd [1],apparent Kd [2],apparent Kd [3],apparent Kd [4]
CCGGAAUCCUAGGAUAUGCUAGACGAAAGUCUAGCAGAAGGAGGAACAUGAGGAUCACCCAUGUGUCCUACCGG,–,–,0.0186 µM,0.025 µM
CCGGACAUUCGGACAUGAGGAUCACCCAUGUAGGCGGAUUCACAGGAUAUAAGUUCGUCCGAGACUUAGAAGGGUGGCUUCCGA,0.119 µM,0.0546 µM,–,–
CCGGAUAUGCAGGAUAUCGUAUCGGAAACGAUACGAGAAGGGUAUACAUGAGGAUCACCCAUGUGCCUUACCGG,–,–,0.0197 µM,0.0219 µM
CCGUAGAUGGGACAGGAUAUGACUGUCGUCACAUGAGGAUCACCCAUGUCCCGGCAAUGCCACCGUUAGAAGGGUCCCGUCUCGG,0.0144 µM,0.015 µM,–,–
CCGUUACAUGAGGAUCACCCAUGUGAGGAUAUGGUUCGGUACUGUCCUGUCGCGUACUCCAGAAGGCACGUGUC,–,–,0.0335 µM,0.0348 µM
CCGUUGGGCUAGAAGGCUCCGGGAGGGCCGCGGAGAGGAUAUAGCACAUGAGGAUCACCCAUGUGGUAUGACCUUAUGUAAUCA,–,–,0.0374 µM,0.0827 µM
CCUAAGGACACAGGAUAUAGCGUGGUGGCCGGACUCCAACAGCGAGCGGCGCUAGAAGGGUGACCACAUGAGGAUCACCCAUGU,0.709 µM,0.37 µM,–,–
CCUAAGGACACAGGAUAUAGCGUGGUGGCCGGGCUCCAACGGCGAGCGGCGCUAGAAGGGUGACCACAUGAGGAUCACCCAUGU,0.506 µM,0.161 µM,–,–
CCUAAGGACACAGGAUAUAGCGUGGUGGCUAGACUCCAACGGCGAGCGGCGCUAGAAGGGUGACCACAUGAGGAUCACCCAUGU,0.553 µM,0.193 µM,–,–
CCUCAGUAAGGAUAUCAGCUUAAGGAGGUGGUAAAGAGAGCUGAGAAGGUACAUGAGGAUCACCCAUGUUAAAA,–,–,0.0911 µM,0.227 µM
CCUCCCUGAGGAUAUCCACCCUCAUACAUGAGGAUCACCCAUGUUCAUCCGUGGCUACCCGGAGAAGGCAGCUCUG,–,–,0.0578 µM,0.0497 µM
CCUCCUGCAAAGGAUAUCGCGCGGUGACGCUGUCGAGAAGGUUGUACAUGAGGAUCACCCAUGUGGUAUAAGAU,–,–,0.202 µM,0.472 µM
CCUCGACAUGAGGAUCACCCAUGUAAGGAUAUUCUAGGACGUGUUUUUCGUAGCUUUAGAAGAAGGUGCAGGUU,–,–,0.0495 µM,0.175 µM
CCUCGACAUGAGGAUCACCCAUGUCAGGAUAUUGUGUUUCGGGUUUUUUACCGUUAGGCAAGAAGGGAUGUGUG,–,–,0.0292 µM,0.0402 µM
CCUCUACAUGAGGAUCACCCAUGUGAGGAUAUGCGAGGCACGCCCGAUGGGCGCGCCGGUAGAAGGCAUGUGGU,–,–,0.0236 µM,0.0494 µM
CCUCUACAUGAGGAUCACCCAUGUGAGGAUAUGCGAGGCGCGCUCGAUGAGCGCGCCGGUAGAAGGCAUGUGGU,–,–,0.0232 µM,0.0499 µM
CCUCUACAUGAGGAUCACCCAUGUGAGGAUAUGUGAGGCGCGCUCGAUGAGCGCACCGAUAGAAGGCAUGUGGU,–,–,0.0258 µM,0.0705 µM
CCUGCACAUGAGGAUCACCCAUGUCAGGAUAUCUCGCCGCGAAGAGCAACACGGUAUUAGAGAAGGGACACGGG,–,–,0.0281 µM,0.0365 µM
